The text below walks through data of ChEMBL document CHEMBL3627613, “4-Aminoquinoline derivatives as novel Mycobacterium tuberculosis GyrB inhibitors: Structural optimization, synthesis and biological evaluation” (Eur J Med Chem, 2015).

pIC50: −log10 of the molar value. In brackets after ≈: the same amount, converted by molar mass.

Series [1] has as its target DNA gyrase subunit A/DNA gyrase subunit B (Mycobacterium tuberculosis (strain ATCC 25618 / H37Rv), UniProt P9WG45+P9WG47). Kind of series: Inhibition of DNA gyrase GyrA/GyrB in Mycobacterium tuberculosis incubated for 30 mins assessed as reduction in supercoiling of relaxed relaxed pBR322 DNA by ethidium bromide staining based agarose gel electrophoresis method.
For series [2], the system named is Mycobacterium tuberculosis. The experiment in a line: Antimycobacterial activity against Mycobacterium tuberculosis H37Rv assessed as growth inhibition incubated for 7 days by microplate alamar blue assay. It is filed as functional. The conditions noted are these: 168 h. Summed up:
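M. tuberculosis H37Rv inoculum from fresh LJ medium, resuspended in 7H9 broth (0.1% casitone, 0.5% glycerol, OADC), set to McFarland No. 1 and diluted 1:20. Two-fold serial compound dilutions in 7H9-S, with growth and sterile controls. Incubated 7 days at 37 °C, then alamar blue overnight. MIC is the lowest concentration preventing the blue-to-pink colour change.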
(Resazurin is reduced to fluorescent resorufin, in cell work by metabolically active cells.)

The target in another series is DNA gyrase subunit B (Mycobacterium smegmatis, UniProt P0C559). Kind of series: Inhibition of Mycobacterium smegmatis DNA gyrase B expressed in Escherichia coli BL21 (DE3) pLysS cells assessed as reduction in ATPase activity incubated for 100 mins by inorganic phosphate detection assay. Details: species or system Mycolicibacterium smegmatis.
DNA gyrase subunit B, sequence (P0C559 whole entry): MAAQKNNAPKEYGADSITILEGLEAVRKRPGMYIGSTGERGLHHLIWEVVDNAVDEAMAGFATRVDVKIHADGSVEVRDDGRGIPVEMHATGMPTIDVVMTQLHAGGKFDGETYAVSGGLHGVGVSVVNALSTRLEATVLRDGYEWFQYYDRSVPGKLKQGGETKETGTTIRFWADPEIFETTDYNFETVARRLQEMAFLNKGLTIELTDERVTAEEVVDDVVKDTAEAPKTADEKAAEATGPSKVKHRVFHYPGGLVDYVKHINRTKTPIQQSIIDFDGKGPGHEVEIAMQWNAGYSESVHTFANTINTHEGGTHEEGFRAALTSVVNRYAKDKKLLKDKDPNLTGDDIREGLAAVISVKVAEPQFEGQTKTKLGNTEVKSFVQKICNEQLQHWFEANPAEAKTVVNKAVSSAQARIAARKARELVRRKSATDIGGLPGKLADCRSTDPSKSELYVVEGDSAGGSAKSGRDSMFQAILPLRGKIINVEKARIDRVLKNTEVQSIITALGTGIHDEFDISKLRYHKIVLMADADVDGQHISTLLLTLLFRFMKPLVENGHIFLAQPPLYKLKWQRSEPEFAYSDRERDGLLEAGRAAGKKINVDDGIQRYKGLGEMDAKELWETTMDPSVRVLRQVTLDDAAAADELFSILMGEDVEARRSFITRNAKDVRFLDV
The nature of series [3]: Cytotoxicity against mouse RAW264.7 cells assessed as inhibition of cell viability at 50 uM incubated for 48 hrs at 37 degC by MTT assay relative to control. It is filed as cell-based. The conditions noted are these: read-out: INH. Summed up:
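RAW 264.7 mouse macrophages, 5×10^5 cells per well, exposed to compound for 48 h at 37 °C under 5% CO2. MTT added 4 h before the end. Formazan dissolved in DMSO and absorbance read at 560 nm against blank. Triplicates, run twice.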

DNA gyrase subunit A/DNA gyrase subunit B, sequence (P9WG45 whole entry): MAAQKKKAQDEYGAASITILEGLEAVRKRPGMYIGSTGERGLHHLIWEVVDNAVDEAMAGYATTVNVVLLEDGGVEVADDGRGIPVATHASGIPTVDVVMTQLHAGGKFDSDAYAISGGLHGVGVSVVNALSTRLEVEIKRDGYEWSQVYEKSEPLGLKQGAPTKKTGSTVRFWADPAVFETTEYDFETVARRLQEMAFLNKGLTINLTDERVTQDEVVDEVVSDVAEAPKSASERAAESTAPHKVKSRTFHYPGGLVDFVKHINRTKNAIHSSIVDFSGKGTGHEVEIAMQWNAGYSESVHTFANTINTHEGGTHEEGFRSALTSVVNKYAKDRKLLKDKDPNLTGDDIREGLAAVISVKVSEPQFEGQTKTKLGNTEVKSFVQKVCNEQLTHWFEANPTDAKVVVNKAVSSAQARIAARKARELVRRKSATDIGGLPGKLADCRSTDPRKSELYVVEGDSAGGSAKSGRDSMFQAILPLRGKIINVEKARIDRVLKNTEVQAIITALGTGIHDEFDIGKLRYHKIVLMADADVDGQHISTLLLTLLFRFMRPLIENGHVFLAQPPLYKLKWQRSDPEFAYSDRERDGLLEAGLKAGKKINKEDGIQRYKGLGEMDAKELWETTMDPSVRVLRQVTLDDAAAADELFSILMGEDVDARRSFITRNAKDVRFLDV
DNA gyrase subunit A/DNA gyrase subunit B, sequence (P9WG47 whole entry): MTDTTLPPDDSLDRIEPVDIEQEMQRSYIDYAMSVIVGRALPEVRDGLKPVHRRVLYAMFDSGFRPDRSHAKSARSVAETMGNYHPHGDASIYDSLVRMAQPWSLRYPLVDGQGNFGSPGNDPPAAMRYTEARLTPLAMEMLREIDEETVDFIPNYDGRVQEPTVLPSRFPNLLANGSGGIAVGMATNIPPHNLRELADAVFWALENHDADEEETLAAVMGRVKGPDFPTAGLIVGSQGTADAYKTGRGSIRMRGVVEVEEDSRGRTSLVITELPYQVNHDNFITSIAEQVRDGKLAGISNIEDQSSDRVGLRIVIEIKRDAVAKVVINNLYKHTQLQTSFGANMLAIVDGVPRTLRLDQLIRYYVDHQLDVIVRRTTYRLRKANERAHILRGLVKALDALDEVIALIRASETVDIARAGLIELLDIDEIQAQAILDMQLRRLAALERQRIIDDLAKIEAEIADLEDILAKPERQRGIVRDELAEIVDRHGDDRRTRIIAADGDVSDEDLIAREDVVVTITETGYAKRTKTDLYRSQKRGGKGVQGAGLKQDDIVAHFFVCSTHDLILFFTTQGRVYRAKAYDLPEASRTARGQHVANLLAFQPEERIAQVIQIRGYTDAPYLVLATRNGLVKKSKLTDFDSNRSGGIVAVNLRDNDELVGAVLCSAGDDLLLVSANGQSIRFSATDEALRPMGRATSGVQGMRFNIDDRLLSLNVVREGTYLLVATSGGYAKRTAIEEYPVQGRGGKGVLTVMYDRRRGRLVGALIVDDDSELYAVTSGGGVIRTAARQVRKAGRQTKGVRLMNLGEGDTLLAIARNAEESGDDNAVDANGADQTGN

Usually pIC50 stands for −log10 of the IC50, conventionally taken in molar units. The term MIC denotes the lowest concentration found to suppress growth. On to `COc1ccc2ncc(C(=O)NN)c(Nc3ccc(NCCCN4CCOCC4)cc3)c2c1`, for which the pIC50 was 4.81 in series [1] and 4.35 on DNA gyrase subunit B. Also, the MIC in series [2] amounted to 27.8 µM (≈ 12.5 µg/mL). In addition, the cytotoxicity at 48 h, 50 µM in series [3] was determined as 9.59%.
The matching figures for `CCOC(=O)c1cnc2ccc(F)cc2c1Nc1ccc(NCCCN2CCN(CC)CC2)cc1`: 5.10, 4.77, 13 µM (≈ 6.25 µg/mL) and 20.2%.
For the compound `CCN1CCN(CCCOc2ccc(Nc3c(C(=O)O)cnc4ccc(F)cc34)cc2)CC1`, the pIC50 in series [1] was 5.22; on DNA gyrase subunit B it was 5.17. In addition, in series [2], the MIC was 6.91 µM (≈ 3.13 µg/mL). Besides, in series [3], the cytotoxicity at 48 h, 50 µM turned out to be 24.2%.
With `CCOC(=O)c1cnc2ccc(C(F)(F)F)cc2c1Nc1ccc(OCCCN2CCOCC2)cc1`, the pIC50 in series [1] was 4.78; at DNA gyrase subunit B, 4.41. For the same compound, the MIC in series [2] was 43.1 µM (≈ 21.7 µg/mL). For the same compound, the cytotoxicity at 48 h, 50 µM in series [3] was 20.2%.
The matching figures for `O=C(O)c1cnc2ccccc2c1Nc1ccc(OCCCN2CCOCC2)cc1`: 4.66, below 4.30, 30.7 µM (≈ 12.5 µg/mL) and 11.3%.
The matching figures for `CCOC(=O)c1cnc2ccc(C(F)(F)F)cc2c1Nc1ccc(NCCCN2CCN(CC)CC2)cc1`: 5.42, 5.05, 1.47 µM (≈ 0.779 µg/mL) and 20.1%.
Turning to `CCOC(=O)c1cnc2ccccc2c1Nc1ccc(OCCCN2CCN(CC)CC2)cc1`, the negative logarithm of the IC50 (pIC50) in series [1] was 4.62; on DNA gyrase subunit B it was below 4.30. Besides, the MIC in series [2] was determined as 13.5 µM (≈ 6.25 µg/mL). In addition, the cytotoxicity at 48 h, 50 µM in series [3] was 21.4%.
For the compound `CCOC(=O)c1cnc2ccc(OC)cc2c1Nc1ccc(NCCCN2CCOCC2)cc1`, the pIC50 was 5.03 in series [1] and 4.65 at DNA gyrase subunit B. The MIC in series [2] turned out to be 23.4 µM (≈ 10.9 µg/mL). Moreover, in series [3], the cytotoxicity at 48 h, 50 µM came to 19.3%.
The matching figures for `NNC(=O)c1cnc2ccc(F)cc2c1Nc1ccc(NCCCN2CCOCC2)cc1`: 4.98, 4.73, 23.6 µM (≈ 10.3 µg/mL) and 29.1%.
As for `CCN1CCN(CCCNc2ccc(Nc3c(C(=O)O)cnc4ccccc34)cc2)CC1`, the results for the negative logarithm of the IC50 (pIC50) (in series [1]; at DNA gyrase subunit B) were 5.23 and 4.95, respectively. In addition, in series [2], the MIC stood at 11.8 µM (≈ 5.12 µg/mL). In addition, in series [3], the cytotoxicity at 48 h, 50 µM came out at 32.3%.
The matching figures for `CCOC(=O)c1cnc2ccccc2c1Nc1ccc(NCCCN2CCOCC2)cc1`: 5.06, 4.75, 14.4 µM (≈ 6.25 µg/mL) and 1.82%.
The matching figures for `CCN1CCN(CCCOc2ccc(Nc3c(C(=O)NN)cnc4ccc(F)cc34)cc2)CC1`: 5.53, 5.53, 3.34 µM (≈ 1.56 µg/mL) and 11.9%.
Regarding `COc1ccc2ncc(C(=O)O)c(Nc3ccc(NCCCN4CCOCC4)cc3)c2c1`, the pIC50 in series [1] was 4.90; at DNA gyrase subunit B, 4.41. Besides, in series [2], the MIC was determined as 28.6 µM (≈ 12.5 µg/mL). The cytotoxicity at 48 h, 50 µM in series [3] is 16.1%.
Turning to `NNC(=O)c1cnc2ccc(F)cc2c1Nc1ccc(OCCCN2CCOCC2)cc1`, the pIC50 in series [1] was 4.67; on DNA gyrase subunit B it was 4.68. The MIC in series [2] was determined as 28.4 µM (≈ 12.5 µg/mL). Also, in series [3], the cytotoxicity at 48 h, 50 µM stood at 13.7%.
As for `COc1c(N2C[C@@H]3CCCN[C@@H]3C2)c(F)cc2c(=O)c(C(=O)O)cn(C3CC3)c12` [MOXIFLOXACIN], in series [2], the MIC came out at 1.26 µM (≈ 0.506 µg/mL). The pIC50 on DNA gyrase subunit B was below 4.30.
Regarding `CO[C@H]1/C=C/O[C@@]2(C)Oc3c(C)c(O)c4c(O)c(c(/C=N/N5CCN(C)CC5)c(O)c4c3C2=O)NC(=O)/C(C)=C\C=C\[C@H](C)[C@H](O)[C@@H](C)[C@@H](O)[C@@H](C)[C@H](OC(C)=O)[C@@H]1C` [RIFAMPIN], in series [2], the MIC was 0.23 µM (≈ 0.189 µg/mL).
On the same count and under the same terms, under `NNC(=O)c1ccncc1` [ISONIAZID] stands 0.66 µM (≈ 0.0905 µg/mL); under `CO[C@@H]1[C@@H](OC(N)=O)[C@@H](O)[C@H](Oc2ccc3c(O)c(NC(=O)c4ccc(O)c(CC=C(C)C)c4)c(=O)oc3c2C)OC1(C)C` [NOVOBIOCIN], above 200 µM.
